RGS4 block – inhibitors of human RGS4. HEK293 M3R/RGS4 inducible, Fluo-4 calcium flux; active compounds read high; triggered by carbachol at its EC20. B-score at 10 µM. actives 0.45% (n = 310,000);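 active means B-score, a plate-corrected calcium signal, over three deviations above library mean, with baseline fluorescence within five deviations of library mean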;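 further: RGS4 expression induced by doxycycline in cells with stable M3 receptor; B-score is computed from the integrated fluorescence ratio over baseline after carbachol; higher B-score means a larger calcium signal and so more RGS4 inhibition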
Target sequence (P49798 whole entry, looked up): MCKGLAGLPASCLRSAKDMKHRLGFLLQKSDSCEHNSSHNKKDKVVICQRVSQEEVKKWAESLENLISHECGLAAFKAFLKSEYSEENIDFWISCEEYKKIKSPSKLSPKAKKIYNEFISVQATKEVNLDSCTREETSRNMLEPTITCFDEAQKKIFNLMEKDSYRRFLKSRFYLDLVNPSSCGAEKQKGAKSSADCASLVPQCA
MrgX1 PAM – allosterically activates human MrgX1 receptor signaling; MrgX1-HEK293, Fluo-4 calcium flux, FDSS; active compounds read high; actives 0.63% (n = 310,000); B-score at 10 µM;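 active means plate-corrected calcium response at least 3 library SD above typical, normal starting fluorescence, not activating the receptor alone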;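 further: compound read alongside a low EC10 to EC30 dose of BAM8-22 agonist; peak minus trough fluorescence over baseline measured at the second addition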
Target sequence (Q96LB2 whole entry, looked up): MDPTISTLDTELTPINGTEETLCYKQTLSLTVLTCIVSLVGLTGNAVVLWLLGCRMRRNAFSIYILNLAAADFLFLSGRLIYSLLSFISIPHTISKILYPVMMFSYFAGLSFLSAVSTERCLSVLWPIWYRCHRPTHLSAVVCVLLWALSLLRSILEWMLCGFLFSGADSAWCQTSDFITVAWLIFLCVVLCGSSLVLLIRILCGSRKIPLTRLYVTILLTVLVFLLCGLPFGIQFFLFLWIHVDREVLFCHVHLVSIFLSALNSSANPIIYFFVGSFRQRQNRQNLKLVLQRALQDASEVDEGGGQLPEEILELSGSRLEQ
MrgX1 ag – human MrgX1 receptor agonism, primary screen | Q96LB2 | MrgX1-HEK293 cells, Fluo-4 calcium fluorescence, agonist mode; active compounds read high | B-score at 10 µM | actives 0.44% (n = 310,000) | AID 588627;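 active means calcium response B-score plate-corrected fluorescence ratio at least 3 library SD, with starting fluorescence B-score inside 5 SD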
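System – MrgX1-expressing HEK293 cells · Incubation – cells plated overnight, dye loaded 0.5 h 37 °C, 0.5 h room temperature · Technique – kinetic Fluo-4 NW fluorescence of intracellular calcium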
RGS4 pot – potentiators or activators of RGS4; HEK293 M3R/inducible RGS4, carbachol calcium flux Fluo4; active compounds read low; B-score at 10 µM; actives 0.92% (n = 310,000);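 active means B-score of the integrated calcium signal more than 4 SD below the library mean, with starting fluorescence not abnormally high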;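 further: negative B-score means reduced calcium response which marks RGS4 activation or potentiation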
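Material: M3R-expressing HEK293 line, RGS4 induced by doxycycline | Schedule: Overnight RGS4 induction, 30 min dye load 37 °C, 20 min compound RT | Measured by: Fluo4 fluorescence kinetic imaging of calcium | Read-out: Integrated calcium ratio converted to B score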
MrgX1 antag – human MrgX1 receptor antagonism, primary screen. MRGX1-HEK293 calcium flux, Fluo-4, BAM8-22 antagonism; active compounds read low. Q96LB2. B-score at 10 µM. actives 1.3% (n = 310,000). AID 588676;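 active means calcium-response B-score plate-corrected more than 3 library SD below zero, starting fluorescence within 5 deviations, no agonist response on first addition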;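 further: peak minus trough fluorescence over baseline after final BAM8-22 challenge near maximal dose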
The depositor's hits bear a star; i = inactive; · = no result shown. In the library only some 3.5% were active in any assay of this set; here they are far more common.

SMILES	RGS4 block	MrgX1 PAM	MrgX1 ag	RGS4 pot	MrgX1 antag
Cc1cc(Nc2n[nH]c(N)c2C#N)ccc1F	i	i	i	i	i
CCOc1ccccc1NC(=O)CSc1ccc(-c2ccco2)nn1	i	i	i	i	i
COc1ccc(CN(CCNC(=O)CCCCC(=O)NCCN(Cc2ccc(OC)cc2)C(C)C)C(C)C)cc1	i	i	i	-9.2*	i
Cc1ccccc1C(=O)/C=C1\NC(=O)CS1	i	i	i	i	i
O=C(/C(N=Nc1cccc(C(F)(F)F)c1)=C(/O)c1cccs1)C(F)(F)F	i	i	i	-9.2*	i
N=c1oc2c3c4c(cc2cc1C(=O)Nc1ccccc1)CCCN4CCC3	i	i	i	-9.3*	i
COc1ccc(OC)c(CCNC(=O)c2ccc3c(=O)[nH]c4c(C(=O)NC(C)C)sc(=S)n4c3c2)c1	i	i	i	-8.8*	-8*
Cc1cc(C)c(S(=O)(=O)NNC(=O)C2CCN(Cc3ccccc3)CC2)c(C)c1	i	i	i	i	i
OCCNc1nc(SCc2ccccc2)nc2sc3c(c12)CCC3	i	·	·	i	·
O=C(CN(Cc1ccc(F)cc1)C(=O)Cn1nnc2ccccc21)NCC1CCCO1 (configuration not stated)	i	17*	i	i	i
O=C(Nc1ccc(CN2CCOCC2)cc1)c1ccc(Cl)cc1	i	i	i	i	i
Cc1ccc(NC(=O)CN(C)C(=O)c2ccc(NC(=O)CC3SC(N4CCCC4)=NC3=O)cc2)cc1 (configuration not stated)	i	i	i	i	-9.6*
CC(=O)c1ccc(-n2cc(-c3ccc(C(C)(C)C)cc3)[n+]3c2SCCC3)cc1	i	i	i	-9.6*	i
COc1ccc(OC)c(N(C)S(=O)(=O)c2cc3c(cc2C)NC(=O)CO3)c1	i	i	i	i	i
CCOc1ccc(NCc2cccn2-c2nnc(N3CCC(C(=O)NCCCN4C(C)CCCC4C)CC3)s2)cc1 (configuration not stated)	i	i	i	-7.6*	i
O=C(O)CCCCCCC1C(=O)NC(=O)N1CCC(O)C1CCCCC1 (configuration not stated)	i	i	31*	i	i
CN1C(=O)C2(c3ccccc31)C1CCCC=C1C(C#N)=C(N)C2(C#N)C#N (configuration not stated)	·	6.7*	i	·	i
CCN(CC)Cc1nc2c(c(=O)[nH]1)C1(CCCCC1)Cc1ccccc1-2	i	i	i	i	i
CC1(C)Cc2c(C#N)c(N3CCOCC3)nc(-c3ccccc3)c2CO1	i	i	i	i	i
COc1ccc(CNC(=O)CN(C(=O)CCC(=O)Nc2nccs2)c2ccc3c(c2)OCO3)cc1	i	i	i	i	i
O=C(Nc1ccccc1)C1=C[C@@H](c2ccc(C(F)(F)F)cc2)C[C@@H](OCCCCO)O1	i	i	i	i	i
Cc1ccc2c(c1)N(C)/C(=C/c1cccc[n+]1C)S2	i	i	i	-7.3*	-7.2*
O=C(NN1C(=O)/C(=C/c2ccc(O)cc2)SC1=S)c1ccccc1O	i	i	i	i	-7.8*
Cc1nn(-c2cc(C(F)(F)F)ccc2Cl)c2nc(C(Cl)(Cl)Cl)[nH]c(=O)c12	i	i	43*	i	i
O=c1c(Cl)c(N2CCOCC2)cnn1-c1nc2ccccc2[nH]1	i	i	i	i	-7.1*
SMILES	RGS4 block	MrgX1 PAM	MrgX1 ag	RGS4 pot	MrgX1 antag
COc1ccc(NC(=O)COC(=O)CCCN2C(=O)c3ccccc3C2=O)cc1Cl	i	i	i	i	i
COC(=O)c1cccc(NC(=O)CC2C(=O)NCCN2C(=O)Nc2cc(C)cc(C)c2)c1 (configuration not stated)	i	i	i	i	i
C[C@H]1[C@H](C)CC[C@]2(C(=O)O)CC[C@]3(C)C(=CC[C@@H]4[C@@]5(C)C[C@@H](O)[C@H](O)C(C)(C)[C@@H]5CC[C@]43C)[C@H]12	i	i	i	-7.6*	i
O=[N+]([O-])c1ccc(Cl)c2c1C1C=CCC1C(c1ccccn1)N2 (configuration not stated)	i	i	i	i	-5.6*
Cc1cc(C)n(CC(O)Cn2c3ccccc3c3ccccc32)n1 (configuration not stated)	i	i	i	i	i
CCCCNC(=S)Nc1cccc(C(C)=O)c1	i	i	i	i	i
CCN(CC)C(=O)COC(=O)C1=NN(c2cc(C)ccc2C)C(=O)CC1	i	i	i	i	-5.5*
Cc1ccc(N(C(=O)Cc2cccs2)C(C(=O)NC2CCCCC2)c2ccccn2)cc1C (configuration not stated)	i	10*	i	i	i
O=C(CCc1c[nH]c2ccccc12)OCc1ccc(Br)cc1	i	i	i	i	i
Cc1ccccc1CN1[C@@H]2c3ccccc3C[C@@H]2OCCS1(=O)=O	i	i	i	i	i
CC(=O)C(=Nc1ccccc1Cl)NNc1ccc(Cl)cc1	i	i	i	-11*	i
C#CCOCCOCCOCCNc1nc(N2CCN(C(=O)CCCCCCCCCCNC(=O)[C@H](CCCCN)n3cc(CCO)nn3)CC2)nc(N2CCN(C(=O)CCCCCCCCCCNC(=O)[C@H](CCCN=C(N)N)n3cc(C[C@@H](C)CC)nn3)CC2)n1	·	i	153*	·	i
NCCc1nnc(SCC(=O)c2ccc(Cl)cc2)o1	i	i	i	i	i
N#Cc1cccc(NCC(=O)Nc2ccc3c(c2)OCCO3)c1	i	i	i	i	i
Nc1nonc1C(=O)NCCNCc1cc(Br)ccc1OCc1ccccc1F	i	i	i	i	i
Cc1ccc(C)c(N(CC(=O)N2CCCCCC2)S(C)(=O)=O)c1	i	i	i	i	i
CC1=CC2=NC(=O)/C(=C/c3coc4ccc(Cl)cc4c3=O)C(=N)N2O1	i	i	i	-7.1*	i
COc1ccc(CN(CCC(c2ccc(F)cc2)C2CCOC(C)(C)C2)C(=O)c2ccco2)cc1 (configuration not stated)	i	i	i	-8.2*	i
COc1ccc(OCCCC(=O)OCC(=O)NNC(=O)c2ccc([N+](=O)[O-])cc2)cc1	i	i	i	i	i
CCc1nnc(NC(=O)c2cccc(C(=O)Nc3nnc(CC)s3)n2)s1	i	27*	i	i	i
CCCn1c(C(=O)OC)cc2c1ccn2-c1ccc(F)cc1	i	i	i	i	i
